Laboratory results taken from ChEMBL document CHEMBL1126958, “Quinolinecarboxylic acids. 3. Synthesis and antibacterial evaluation of 2-substituted-7-oxo-2,3-dihydro-7H-pyrido[1,2,3-de] [1,4]benzothiazine-6-carboxylic acids related to rufloxacin” (J Med Chem, 1993).
Converted amounts (≈) assume the structure as drawn.

What was measured:
Pseudomonas aeruginosa = assay: Minimal inhibitory concentration against Pseudomonas aeruginosa ATCC 9027 strain; assay type: functional
Procedure, shortened: (§1)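 Agar dilution on TSA agar; compounds added by 2-fold dilution to melted medium at 50 °C just before pouring. Organisms stored at –80 °C, diluted in peptonated water to 1–2 × 10^7 CFU, applied with multipoint inoculator. MIC = lowest concentration preventing visible growth after 24 h at 35 °C.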

Enterobacter cloacae = assay: Minimal inhibitory concentration against Enterobacter cloacae OMNFI174 strain; assay type: functional; procedure, shortened: as §1
[1] = Minimal inhibitory concentration against Shigella enteritidis strain; assay type: functional; procedure, shortened: as §1
Proteus vulgaris = assay: Minimal inhibitory concentration against Proteus vulgaris CNUR6 strain; assay type: functional; procedure, shortened: as §1
Enterococcus faecalis = assay: Minimal inhibitory concentration against Streptococcus faecalis LEP strain; assay type: functional; procedure, shortened: as §1
Escherichia coli = assay: Minimal inhibitory concentration against Escherichia coli ISF 432 strain; assay type: functional; procedure, shortened: as §1
Klebsiella pneumoniae = assay: Minimal inhibitory concentration against Klebsiella pneumoniae ATCC 10031 strain; assay type: functional; procedure, shortened: as §1
Staphylococcus aureus = assay: Minimal inhibitory concentration against […] aureus ATCC 6538 strain; assay type: functional; procedure, shortened: as §1
[2] = Urinary excretion in rat after 0-4 hours of oral administration at 50 mg/kg; assay type: ADME, organism-based; design: dose 50 mg/kg, route oral; settings: urine
Procedure, shortened: (§2)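 Fasted male Wistar rats, three per group, dosed orally at 50 mg/kg. Urine collected over 0-4, 4-8 and 8-24 h, diluted 1:100 in ultrapure water, then treated with water and 70% perchloric acid, vortexed and centrifuged. Supernatant analysed by HPLC with pH 2.8 KH2PO4/phosphoric acid mobile phase. Result given as % of administered dose excreted.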

[3] = Urinary excretion in rat after 8-24 hours of oral administration at 50 mg/kg; assay type: ADME, organism-based; design: dose 50 mg/kg, route oral; settings: urine; procedure, shortened: as §2
[4] = Urinary excretion in rat after 4-8 hours of oral administration at 50 mg/kg; assay type: ADME, organism-based; design: dose 50 mg/kg, route oral; settings: urine; procedure, shortened: as §2

SMILES | MIC (Pseudomonas aeruginosa) [µg/mL] | MIC (Enterobacter cloacae) [µg/mL] | MIC [1] [µg/mL] | MIC (Proteus vulgaris) [µg/mL] | MIC (Enterococcus faecalis) [µg/mL] | MIC (Escherichia coli) [µg/mL] | MIC (Klebsiella pneumoniae) [µg/mL] | MIC (Staphylococcus aureus) [µg/mL] | dose excreted [2] [%] | dose excreted [3] [%] | dose excreted [4] [%]
CC1Cn2cc(C(=O)O)c(=O)c3cc(F)c(N4CCN(Cc5ccc(F)cc5F)CC4)c(c32)S1 (stereo unspecified) | > 64 | > 64 | > 64 | > 64 | 64 (≈ 131 µM) | 8 (≈ 16.3 µM) | > 64 | 32 (≈ 65.4 µM) |  |  | 
CC1Cn2cc(C(=O)O)c(=O)c3cc(F)c(N4CCNCC4)c(c32)S1 (stereo unspecified) | 64 (≈ 176 µM) | 16 (≈ 44 µM) | 8 (≈ 22 µM) | > 64 | > 64 | 0.25 (≈ 0.688 µM) | 2 (≈ 5.5 µM) | 8 (≈ 22 µM) | 0.37 | 3.12 | 1.92
O=C(O)c1cn2c3c(c(N4CCNCC4)c(F)cc3c1=O)SCC2 |  |  |  |  |  |  |  |  | 2.73 | 11.5 | 5.59
CC1Cn2cc(C(=O)O)c(=O)c3cc(F)c(N4CCN(S(=O)(=O)c5ccc(F)cc5)CC4)c(c32)S1 (stereo unspecified) | > 64 | 8 (≈ 15.3 µM) | 8 (≈ 15.3 µM) | > 64 | 16 (≈ 30.7 µM) | 2 (≈ 3.83 µM) | 1 (≈ 1.92 µM) | 4 (≈ 7.67 µM) |  |  | 
CC1CN(c2c(F)cc3c(=O)c(C(=O)O)cn4c3c2SC(C)C4)CC(C)N1 (stereo unspecified) | 32 (≈ 81.7 µM) | 4 (≈ 10.2 µM) | 4 (≈ 10.2 µM) | > 64 | 64 (≈ 163 µM) | 0.25 (≈ 0.639 µM) | 0.25 (≈ 0.639 µM) | 4 (≈ 10.2 µM) |  |  | 
CN1CCN(c2c(F)cc3c(=O)c(C(=O)O)cn4c3c2SC(c2ccc(F)cc2)C4)CC1 (stereo unspecified) | > 64 | 32 (≈ 69.9 µM) | 64 (≈ 140 µM) | > 64 | 64 (≈ 140 µM) | 8 (≈ 17.5 µM) | > 64 | 16 (≈ 35 µM) |  |  | 
CC1Cn2cc(C(=O)O)c(=O)c3cc(F)c(N4CCCNCC4)c(c32)S1 (stereo unspecified) | > 64 | 8 (≈ 21.2 µM) | 32 (≈ 84.8 µM) | 64 (≈ 170 µM) | 32 (≈ 84.8 µM) | 4 (≈ 10.6 µM) | 1 (≈ 2.65 µM) | 2 (≈ 5.3 µM) |  |  | 

Continued, in another order:

MIC (Pseudomonas aeruginosa) [µg/mL] | MIC (Enterobacter cloacae) [µg/mL] | MIC [1] [µg/mL] | MIC (Proteus vulgaris) [µg/mL] | MIC (Enterococcus faecalis) [µg/mL] | MIC (Escherichia coli) [µg/mL] | MIC (Klebsiella pneumoniae) [µg/mL] | MIC (Staphylococcus aureus) [µg/mL] | SMILES | dose excreted [2] [%] | dose excreted [3] [%] | dose excreted [4] [%]
> 64 | > 64 | > 64 | > 64 | > 64 | 8 (≈ 15.3 µM) | 8 (≈ 15.3 µM) | > 64 | CC1Cn2cc(C(=O)O)c(=O)c3cc(F)c(N4CCN(Cc5ccccc5C(F)(F)F)CC4)c(c32)S1 (stereo unspecified) |  |  | 
> 64 | > 64 | > 64 | > 64 | 2 (≈ 4.54 µM) | 1 (≈ 2.27 µM) | 2 (≈ 4.54 µM) | 0.5 (≈ 1.14 µM) | CC1Cn2cc(C(=O)O)c(=O)c3cc(F)c(N4CCN(c5ccccn5)CC4)c(c32)S1 (stereo unspecified) |  |  | 
> 64 | > 64 | > 64 | > 64 | > 64 | 16 (≈ 33.9 µM) | > 64 | 32 (≈ 67.9 µM) | CC1Cn2cc(C(=O)O)c(=O)c3cc(F)c(N4CCN(Cc5cccc(F)c5)CC4)c(c32)S1 (stereo unspecified) |  |  | 
32 (≈ 81.8 µM) | 1 (≈ 2.55 µM) | 1 (≈ 2.55 µM) | 64 (≈ 164 µM) | 64 (≈ 164 µM) | 0.5 (≈ 1.28 µM) | 0.5 (≈ 1.28 µM) | 16 (≈ 40.9 µM) | CC1Cn2cc(C(=O)O)c(=O)c3cc(F)c(N4CCN(C=O)CC4)c(c32)S1 (stereo unspecified) |  |  | 
